Data: paper PMC3991427 (Angewandte Chemie (International ed. in English), 2014)

System: MCF-7 breast cancer cells
Type: cell-based
Conditions: broad compound screen at 10 μM, compared with (+)-21
Method in brief: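 Single-concentration screen: each test compound at 10 μM, run in parallel against MCF-7 breast cancer cells and non-tumorigenic MCF-10A breast cells. The assay is proliferation-based, and the read-out is relative cell number after treatment, expressed as a percentage. Selectivity is judged by comparing the MCF-7 response with the MCF-10A response.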

c1ccsc1 [compound 28, thiophene]
inhibition of cell proliferation / cell growth (in words): did not inhibit cell growth

c1ccc2sccc2c1 [compound 29, benzothiophene]
inhibition of cell proliferation / cell growth (in words): did not inhibit cell growth
